PfG6PD inh – PfG6PD (Plasmodium falciparum) enzyme inhibition; PfGluPho enzyme, NADPH resazurin-diaphorase fluorescence; inhibition, % at 20 µM; 350,000 compounds, 0.78% hits;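 active means inhibition reaching at least a set limit at 20 µM in the primary screen, cut at about 59% in these data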
G6PDH counter – L. mesenteroides G6PDH inhibition counter-screen; AID 1020; 200,000 compounds, 0.12% hits; inhibition, % at 5 µM; Purified L. mesenteroides G6PDH, diaphorase/resazurin coupled fluorescence, 45 min; in the data active means inhibition above about 50%
Diaphorase act – diaphorase activation or chemical reduction counter-screen | Diaphorase/resazurin coupled assay, resorufin fluorescence, 16 min; active compounds read high; 1 = vehicle wells, 0 = NADH-free wells | activation factor at 20 µM | 190,000 compounds, 0.005% hits | AID 1229;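 active means diaphorase activity raised at least twofold by the compound at 20 µM; inactive means activation factor below 2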
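Assay system: Purified diaphorase enzyme from Clostridium kluyveri | Amount: Enzyme 0.07 U/mL final | Dosing: Compound 20 µM once, DMSO 1% | Timing: 16 min reaction at room temperature | Detection: Fluorescence, excitation 544 nm and emission 590 nm | Evaluation: Higher resorufin formation from activation or reduction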
Diaphorase inh – diaphorase inhibition or chemical oxidation counter-screen | diaphorase resazurin-to-resorufin fluorescence, NADH, 16 min; bacterial (C. kluyveri) enzyme, not human | inhibition, % at 20 µM | 190,000 compounds, 0.69% hits;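 active means primary screen inhibition at 20 µM above a set limit, cut at about 50% in these data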
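material = Clostridium kluyveri diaphorase enzyme | amount = 0.14 U/mL diaphorase, enzyme working solution | schedule = incubation 16 min, room temperature | detection = fluorescence of resorufin formed from resazurin, Ex 544/Em 590 nm | benchmarks = positive control minus NADH, DMSO neutral control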
HKDC1 inhibitor – HKDC1 (human) hexokinase inhibition; Q2TB90; recombinant HKDC1, G6PDH/diaphorase resazurin coupled fluorescence; inhibition, % at 20 µM; 340,000 compounds, 0.16% hits; AID 493160;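 active means inhibition above about 35% when tested at 20 µM, limit read from the data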
Target sequence (Q2TB90 whole entry, looked up): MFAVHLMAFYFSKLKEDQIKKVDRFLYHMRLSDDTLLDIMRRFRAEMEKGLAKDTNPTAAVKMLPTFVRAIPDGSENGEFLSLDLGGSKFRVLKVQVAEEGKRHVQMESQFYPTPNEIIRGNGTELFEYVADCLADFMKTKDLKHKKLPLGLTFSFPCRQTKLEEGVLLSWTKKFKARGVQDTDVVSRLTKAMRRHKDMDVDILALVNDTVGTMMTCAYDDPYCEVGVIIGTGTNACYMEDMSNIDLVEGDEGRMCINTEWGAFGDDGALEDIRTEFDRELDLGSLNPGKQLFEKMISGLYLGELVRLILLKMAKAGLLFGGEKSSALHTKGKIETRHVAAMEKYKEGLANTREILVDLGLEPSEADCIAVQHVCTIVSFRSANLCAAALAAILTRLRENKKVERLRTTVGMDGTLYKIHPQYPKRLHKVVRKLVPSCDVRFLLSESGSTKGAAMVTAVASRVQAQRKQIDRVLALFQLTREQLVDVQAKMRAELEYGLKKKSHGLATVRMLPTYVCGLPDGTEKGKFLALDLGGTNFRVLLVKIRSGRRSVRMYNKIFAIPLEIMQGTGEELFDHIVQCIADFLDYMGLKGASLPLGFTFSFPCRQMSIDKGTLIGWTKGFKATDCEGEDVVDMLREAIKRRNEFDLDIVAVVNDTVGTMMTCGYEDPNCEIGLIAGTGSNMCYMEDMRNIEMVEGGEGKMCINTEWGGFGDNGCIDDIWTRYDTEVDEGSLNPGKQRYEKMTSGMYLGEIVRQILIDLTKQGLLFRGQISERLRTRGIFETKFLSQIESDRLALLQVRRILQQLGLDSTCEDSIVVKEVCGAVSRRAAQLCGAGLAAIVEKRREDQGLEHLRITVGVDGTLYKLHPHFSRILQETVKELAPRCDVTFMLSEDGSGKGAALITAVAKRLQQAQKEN
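Test system: recombinant HKDC1 (HK5) hexokinase enzyme, produced in-house; Amount: enzyme 5 µg/mL final; Buffer or medium: Tris pH 8.0 buffer with MgCl2, Tween-20, BSA, BME; Reagent: glucose and ATP substrates; Doses: 20 µM test compound, 1% DMSO; Incubation: 90 min reaction incubation at room temperature, dark; Detection: resorufin fluorescence at 613 nm.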
PfGluPho conf – confirmation of Plasmodium falciparum G6PD inhibitors; shares compounds with PfG6PD inh; recombinant PfGluPho, NADPH-diaphorase-resazurin fluorescence; inhibition, % at 20 µM; 2,400 compounds, 34% hits; AID 504753;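 active means inhibition of at least 50% at 20 µM in any single replicate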
Diaphorase 10uM – counter-screen for P. falciparum G6PD inhibitors: diaphorase inhibitors, oxidizers; diaphorase-coupled resazurin reduction, fluorescence, NADPH 10 uM; 820 compounds, 39% hits; inhibition, % at 20 µM; shares compounds with PfG6PD inh;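 active means average inhibition reaching 50% or more with the compound at 20 µM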;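 further: resorufin red fluorescence formed as diaphorase reduces resazurin using NADPH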
Diaph ctr 30uM – counter-screen for P. falciparum G6PD inhibitors: diaphorase inhibitors, oxidizers. 820 compounds, 29% hits. AID 504863. shares compounds with PfG6PD inh. inhibition, % at 20 µM. Diaphorase/resazurin coupled assay, resorufin fluorescence, 30 uM NADPH;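 active means inhibition averaging 50% or more, tested at 20 µM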
Each line names hits and unclear results; the compound was inactive in the other large screens (follow-up assays come after a bar, where shown). Rows were chosen to be rich in hits. Some 1.2% of all compounds tested hit in one or more screens of this group.

CC1CCc2sc(C(=O)NN=C3CCCC3)cc2C1 (stereo unspecified)	none (no result: G6PDH counter, Diaphorase act, Diaphorase inh, HKDC1 inhibitor)
COc1ccc(CC(=O)Nc2cc(S(=O)(=O)N3CCOCC3)ccc2N2CCCC2)cc1	none (no result: G6PDH counter, Diaphorase act, Diaphorase inh, HKDC1 inhibitor)
COc1cc(N)c2ncccc2c1Cl	PfG6PD inh 60 (no result: G6PDH counter, Diaphorase act, Diaphorase inh) | PfGluPho conf 73 | Diaphorase 10uM inactive | Diaph ctr 30uM inactive
O=[N+]([O-])c1ccc(Sc2cccc3cccnc23)cc1	PfG6PD inh 114 | PfGluPho conf 83 | Diaphorase 10uM 77 | Diaph ctr 30uM 72
O=[N+]([O-])c1cccc(NC(=S)NCc2ccncc2)c1	PfG6PD inh 79.2 | PfGluPho conf inactive
Cc1ccc(C)c(N(C(=O)c2snc(C(N)=O)c2N)C(C(=O)NCC2CCCO2)c2ccc(C)o2)c1 (stereo unspecified)	none (no result: G6PDH counter, Diaphorase act, Diaphorase inh)
CCOc1cc(/C=C2\C(=N)N3N=C(C)SC3=NC2=O)ccc1OCCOc1cccc(OC)c1	none (no result: G6PDH counter, Diaphorase act, Diaphorase inh)
COc1cc(C(=S)N2CCN(c3cccc(Cl)c3)CC2)ccc1O	none | PfGluPho conf inactive
CC1CCN(C(=S)c2ccccc2O)CC1	PfG6PD inh 64 | PfGluPho conf inactive
Cc1[nH]n(-c2ccccc2)c(=O)c1C=Nc1ccc(S(=O)(=O)N=C(N)N)cc1	none (no result: G6PDH counter, Diaphorase act, Diaphorase inh)
CCOc1ccccc1OCCC(=O)N1CCN(S(=O)(=O)c2ccccc2[N+](=O)[O-])CC1	none (no result: G6PDH counter, Diaphorase act, Diaphorase inh)
O=[N+]([O-])c1cc(Cl)ccc1Sc1cccc2cccnc12	PfG6PD inh 129 | PfGluPho conf 90 | Diaphorase 10uM 88 | Diaph ctr 30uM 82
Nc1ccc(C(=O)O)c(O)c1	none
O=C(CSC(=O)c1ccccc1)Nc1ccccc1F	PfG6PD inh 62.7 (no result: G6PDH counter, Diaphorase act, Diaphorase inh) | PfGluPho conf inactive
O=C(c1ccncc1)c1ccc(N2CCN(C3CC(=O)N(Cc4cccs4)C3=O)CC2)cc1 (stereo unspecified)	none
COc1ccc(C2C(Oc3ccccc3)C(=O)N2c2ccc(C)c(C)c2)cc1OC (stereo unspecified)	PfG6PD inh 81 (no result: G6PDH counter, Diaphorase act, Diaphorase inh) | PfGluPho conf inactive
COCCN(C(=S)Nc1c(C)cc(C)cc1C)C(C)c1cccnc1 (stereo unspecified)	PfG6PD inh 69 | PfGluPho conf inactive
COc1ccc(-c2cc(-c3ccco3)[nH]c(=O)c2C#N)cc1	none (no result: G6PDH counter, Diaphorase act, Diaphorase inh)
COc1cc(CNn2c(C)n[nH]c2=S)cc(Br)c1OCc1ccc(F)cc1	PfG6PD inh 70.1 | PfGluPho conf inactive
Cc1cccc(C(=O)Nc2sc3c(c2C(=O)O)CCCC3)c1	PfG6PD inh 80 (no result: G6PDH counter, Diaphorase act, Diaphorase inh) | PfGluPho conf 53 | Diaphorase 10uM inactive | Diaph ctr 30uM inactive
CCCC(=O)NC(C)c1nc(-c2ccc(C)cc2)no1 (stereo unspecified)	none (no result: G6PDH counter, Diaphorase act, Diaphorase inh)
CCN(c1ccc(OC)cc1)S(=O)(=O)c1nnc(NC(=O)COc2ccc(F)cc2)s1	none (no result: G6PDH counter, Diaphorase act, Diaphorase inh)
CCOC(=O)N1CCN(C(=O)Cc2ccccc2[N+](=O)[O-])CC1	none (no result: G6PDH counter, Diaphorase act, Diaphorase inh)
O=S(=O)(N=C1C=CC(=NS(=O)(=O)c2ccccc2)c2ccccc21)c1ccccc1	PfG6PD inh 62 (no result: G6PDH counter, Diaphorase act, Diaphorase inh, HKDC1 inhibitor) | PfGluPho conf inactive
N=c1n(CCN2CCCCC2)c2ccccc2n1CC(=O)c1ccc(Cl)c(Cl)c1	PfG6PD inh 93.0 (no result: G6PDH counter, Diaphorase act, Diaphorase inh) | PfGluPho conf inactive
Brc1cccc(C2Nc3cccc4cccc(c34)N2)c1	none (no result: G6PDH counter, Diaphorase act, Diaphorase inh)
CC(C)OCCCNC(=S)Nc1ccc(S(N)(=O)=O)cc1	PfG6PD inh 61 | PfGluPho conf inactive
Clc1ccc(C2=Nn3c(Cn4nnc5ccccc54)nnc3SC2)cc1	PfG6PD inh 63.0 (no result: G6PDH counter, Diaphorase act, Diaphorase inh) | PfGluPho conf inactive
Cc1ccc2cc(CN(Cc3ccc4c(c3)OCO4)Cc3nnnn3Cc3ccco3)c(=O)[nH]c2c1	none
CN1c2ccccc2N(C)C1(C)c1ccccc1	PfG6PD inh 64 | PfGluPho conf inactive
O=C1CC(N2CCN(c3ccc(O)cc3)CC2)C(=O)N1Cc1cccs1 (stereo unspecified)	PfG6PD inh 67 | PfGluPho conf inactive
COc1ccc(Nc2nc(C)c(-c3ccccc3)s2)cc1	PfG6PD inh 76 | PfGluPho conf inactive
COc1ccc(/C=C(\C#N)c2nc3ccccc3[nH]2)cc1O	none (no result: G6PDH counter, Diaphorase act, Diaphorase inh)
CC(C)CCNC(=O)CN(C(=O)CCC(=O)Nc1ccccn1)c1ccc(F)c(Cl)c1	none
CCOCCCNC(=O)/C(C#N)=C/c1ccc([N+](=O)[O-])o1	PfG6PD inh 84 | PfGluPho conf 74 | Diaphorase 10uM 63 | Diaph ctr 30uM 71
c1ccc(-c2ccc(C3=Nn4c(Cn5nnc6ccccc65)nnc4SC3)cc2)cc1	PfG6PD inh 71.9 | PfGluPho conf inactive
Cc1ccc(NC(=O)CN2CCc3cc4c(cc3C2C)OCCCO4)cc1C (stereo unspecified)	none (no result: G6PDH counter, Diaphorase act, Diaphorase inh)
CC(C)NC[C@H](O)c1ccc(O)c(O)c1	none (no result: G6PDH counter, Diaphorase act, Diaphorase inh)

Screening data (PubChem)
